Assay outcomes as filed in PubChem BioAssay.
An excerpt weighted towards active compounds, which were near 3.7% of everything screened.
core dimer inh: HCV core protein dimerization inhibition | TR-FRET GST/Flag-core106 dimerization, 1536-well | inhibition, % at 5 µM | AID 1899 | actives 0.33% (n = 300,000);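 active = inhibition above the mean of all tested compounds plus 3 SD, set per screening campaign, cut at about 45% in these data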
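Assay system: Tagged HCV core106 pair (GST and Flag) | Buffer or medium: KF-containing HEPES buffer, pH 7.45, DTT, CHAPS, BSA | Also added: Eu donor and XL665 acceptor anti-tag antibodies | Dosing: One concentration, 5 µM, in 0.5% DMSO | Timing: 4 h at 22.5 °C | Technique: TR-FRET 671 and 617 nm emission | Repeats: Singlicate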
TAAR1 antagonist: human TAAR1 antagonism | Q96RJ0 | CHO RD-HGA16 TAAR1, Fluo-8 calcium fluorescence, antagonist | inhibition, % at 3 µM | actives 1.5% (n = 360,000);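 active = inhibition above a per-plate cutoff, the mean inhibition of test compounds on that plate plus 3 SD, cut at about 49% in these data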;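 also: 0% = DMSO plus EC80 beta-PEA response and 100% = DMSO alone without agonist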
Target sequence (Q96RJ0 whole entry, looked up): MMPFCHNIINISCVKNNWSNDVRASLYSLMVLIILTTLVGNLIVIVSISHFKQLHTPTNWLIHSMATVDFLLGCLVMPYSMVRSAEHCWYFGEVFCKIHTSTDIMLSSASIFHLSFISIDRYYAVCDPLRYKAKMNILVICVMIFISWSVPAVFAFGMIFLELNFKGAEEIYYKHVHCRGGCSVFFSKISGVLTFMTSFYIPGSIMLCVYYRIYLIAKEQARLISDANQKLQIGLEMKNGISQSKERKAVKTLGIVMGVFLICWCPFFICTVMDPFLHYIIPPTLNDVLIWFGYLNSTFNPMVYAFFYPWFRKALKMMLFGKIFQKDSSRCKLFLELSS
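Assay system: CHO-derived RD-HGA16 cells stably expressing human TAAR1 plus Gα16. Timing: 140 s kinetic read after compound, 140 s after agonist. Technique: kinetic Fluo-8 calcium fluorescence measurement. Measure: % inhibition of agonist calcium response.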
rCAG binder: molecules binding r(CAG) RNA repeats; actives 1.3% (n = 370,000); r(CAG) RNA repeat, TO-PRO-1 dye displacement fluorescence; inhibition, % at 3 µM;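 active = inhibition above the plate cutoff, the mean of all test compounds on that plate plus 3 SD, cut at about 35% in these data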;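 also: 0% = DMSO alone and 100% = 100 µM mitoxantrone as full dye displacement; higher means more dye released from RNA so lower well fluorescence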
NS3 helicase inh: inhibitors of Hepatitis C virus NS3 helicase. NS3 helicase DNA unwinding, Cy5 molecular beacon fluorescence. inhibition, % at 10.9 µM. actives 0.56% (n = 290,000);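 active = inhibition above the mean of all tested compounds plus 3 SD, set per campaign, cut at about 35% in these data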;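 also: 0% = DMSO wells and 100% = thioflavine S control wells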
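System: HCV NS3 helicase fragment; control set: DMSO and thioflavine S; technique: Cy5 fluorescence at 0 and 60 min, beacon hairpin quenching; reagent: beacon DNA duplex substrate plus ATP; replicates: singlicate; schedule: 1 h reaction at 25 °C, ATP-initiated; medium: MOPS buffer pH 6.5 with MgCl2, DTT, Tween20, BSA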
TAAR1 ag: agonists of human TAAR1. Q96RJ0. CHO RD-HGA16 TAAR1, Fluo-8 calcium fluorescence; vehicle wells 0%, saturating PEA agonist 100%. activation, % at 3 µM. actives 0.99% (n = 360,000). AID 624467;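 active = activation above the mean activation of all test compounds in the run plus 3 SD, cut at about 38% in these data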
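Test system: RD-HGA16 (CHO) cells co-expressing Gα16 and hTAAR1 / Benchmarks: DMSO vehicle as 0%, PEA at EC100 as 100% / Repeats: no replicates (n 1) / Measure: % activation from peak over basal fluorescence ratio, DMSO-to-PEA scaled / Timing: 17-24 h plating, Fluo-8 75 min 37 °C, 30 min RT / Technique: kinetic Fluo-8 calcium fluorescence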
rCAG bind conf: r(CAG) RNA repeat binding, confirmation; shares compounds with rCAG binder; TO-PRO-1 dye displacement fluorescence; inhibition, % at 3 µM; actives 70% (n = 4,300); AID 652065;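 active = inhibition above a per-plate cutoff, the mean inhibition of sample wells plus 3 SD, cut at about 35% in these data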;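 also: loss of TO-PRO-1 fluorescence as compound displaces dye from 1x1 AA loop RNA; 0% = DMSO only wells and 100% = 100 µM mitoxantrone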
DNA CAG counter: counter-screen for rCAG RNA binders: DNA CAG dye complex inhibitors | shares compounds with rCAG binder | d(CAG) DNA oligo TO-PRO-1 dye displacement, fluorescence | inhibition, % at 3 µM | actives 94% (n = 4,300) | AID 652068;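 active = inhibition above its plate's cutoff, the mean test-well inhibition plus 3 SD, cut at about 4.8% in these data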;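 also: 0% = DNA dye mix with DMSO and 100% = 100 µM mitoxantrone; hits displace the dye from DNA and so lower well fluorescence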
The depositor's hits bear a star; nt = no result given.

SMILES	core dimer inh	TAAR1 antagonist	rCAG binder	NS3 helicase inh	TAAR1 ag	rCAG bind conf	DNA CAG counter
O=C(N/N=C/c1c(O)n(Cc2ccc(F)cc2)c(=O)[nH]c1=O)c1ccccc1O	1.9	-18.7	84.5*	34.1	7.0	67.5*	26.1*
COc1ccc(Cn2c(O)c(/C=N/NC(=O)c3ccccc3O)c(=O)[nH]c2=O)cc1	11.6	-6.4	90.9*	2.1	4.1	76.3*	36.5*
CC(CC(C)(C)N1CC1)=NO	nt	-16.4	2.9	nt	0.4	nt	nt
Cc1cccc(CC(c2cccc(C)c2)N(C)C)c1 (stereo not given)	nt	6.3	2.8	nt	0.1	nt	nt
CCCCc1ccc2[nH]cc(CCN)c2c1	-5.0	-10.8	16.6	-26.4	25.6	nt	nt
Cc1cc(Br)ccc1N1C(=O)CC(=O)NC1=O	0.3	10.6	40.3*	14.3	8.8	4.5	3.0
O=C(NCCN1CCC2(CC1)C(=O)NCN2c1ccccc1)c1ccccc1C(F)(F)F	nt	-2.8	0.7	nt	-1.1	nt	nt
CCOC(=O)C(NC(=O)CC)(Nc1ccc(C(O)(C(=O)OCC)C(F)(F)F)cc1C)C(F)(F)F (stereo not given)	2.0	-3.4	-7.3	3.5	0.9	nt	nt
O=C1NC(=O)N(CCC2=CCCCC2)C(=O)/C1=C\c1cccs1	9.7	23.4	42.0*	16.0	22.5	6.5	3.4
O=C(N/N=C/c1c(O)n(CCc2ccccc2)c(=O)[nH]c1=O)c1ccccc1O	0.7	-17.0	87.3*	-1.8	7.9	65.3*	25.4*
